Key:
[1] = target: T1, Bombesin receptor subtype-3 (Mus musculus) (UniProt O54798); assay: Agonistic activity at mouse BRS3 expressed in HEK293AEO cells at 10 uM by aequorin bioluminescence assay relative to dY peptide; type: functional, cell-based
T1 sequence (whole entry): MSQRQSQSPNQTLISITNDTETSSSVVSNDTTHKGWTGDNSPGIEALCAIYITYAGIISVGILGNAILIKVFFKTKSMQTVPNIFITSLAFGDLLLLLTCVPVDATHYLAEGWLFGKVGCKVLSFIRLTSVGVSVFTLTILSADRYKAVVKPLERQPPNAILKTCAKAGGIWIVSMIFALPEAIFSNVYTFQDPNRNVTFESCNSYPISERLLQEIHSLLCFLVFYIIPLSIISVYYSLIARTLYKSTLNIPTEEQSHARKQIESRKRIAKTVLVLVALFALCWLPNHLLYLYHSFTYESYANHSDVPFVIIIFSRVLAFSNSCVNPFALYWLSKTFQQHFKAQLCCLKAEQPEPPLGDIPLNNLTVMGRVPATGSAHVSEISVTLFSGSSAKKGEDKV

[2] = target: T2, Bombesin receptor subtype-3 (Homo sapiens) (UniProt P32247); assay: Agonistic activity at human BRS3 expressed in HEK293AEO at 10 uM cells by aequorin bioluminescence assay relative to dY peptide; type: functional, cell-based
T2 sequence (whole entry): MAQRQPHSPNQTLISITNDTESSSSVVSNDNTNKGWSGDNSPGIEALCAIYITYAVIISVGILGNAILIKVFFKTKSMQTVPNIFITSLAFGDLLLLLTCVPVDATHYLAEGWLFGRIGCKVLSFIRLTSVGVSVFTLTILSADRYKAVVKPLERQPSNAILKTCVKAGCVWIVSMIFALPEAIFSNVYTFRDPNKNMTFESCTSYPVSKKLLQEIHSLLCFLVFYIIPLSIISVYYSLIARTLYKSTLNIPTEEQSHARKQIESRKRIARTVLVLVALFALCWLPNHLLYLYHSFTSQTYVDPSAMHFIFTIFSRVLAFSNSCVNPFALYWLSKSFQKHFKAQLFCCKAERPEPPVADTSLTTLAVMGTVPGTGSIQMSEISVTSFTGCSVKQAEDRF

[3] = target: T3, Bombesin receptor subtype-3 (Homo sapiens, UniProt P32247); assay: Agonistic activity at human BRS3 expressed in HEK293AEO cells by aequorin bioluminescence assay; type: functional, cell-based
T3 sequence (P32247 whole entry): T2 sequence (whole entry)

[4] = target: T4, Bombesin receptor subtype-3 (Mus musculus, UniProt O54798); assay: Agonistic activity at mouse BRS3 expressed in HEK293AEO cells by aequorin bioluminescence assay; type: functional, cell-based
T4 sequence (O54798 whole entry): T1 sequence (whole entry)

[5] = Oral bioavailability in Sprague-Dawley rat at 4 mg/kg; type: ADME, organism-based; settings: in vivo
Summary of the method: (§1)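 Sprague-Dawley rats given compound as solution in EtOH/PEG400/water (10:40:50), 1 mg/kg iv and 4 mg/kg po; clearance, steady-state volume of distribution, half-life, oral bioavailability and dose-normalised AUC derived.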

[6] = Volume of distribution at steady state in Sprague-Dawley rat at 1 mg/kg, iv and 4 mg/kg, po; type: ADME, organism-based; settings: in vivo, read-out: Vdss; summary of the method: as §1
[7] = Half life in Sprague-Dawley rat at 1 mg/kg, iv and 4 mg/kg, po; type: ADME, organism-based; settings: in vivo; summary of the method: as §1
[8] = Clearance in Sprague-Dawley rat at 1 mg/kg, iv and 4 mg/kg, po; type: ADME, organism-based; settings: in vivo; summary of the method: as §1

SMILES	Activity [1]	Activity [2]	EC50 [3]	EC50 [4]	bioavailability [5]	Vd [6]	half-life [7]	clearance [8]
O=C(O)c1ccccc1-c1ccc(CCc2ncc(Cc3cccc(F)c3)[nH]2)cc1	108%	107%	159 nM	7.9 nM	–	–	–	–
Cc1ccccc1Cc1cnc(CCc2ccc(-c3ccccc3C(=O)O)cc2)[nH]1	106%	93%	127 nM	9.3 nM	–	–	–	–
O=C(O)c1ccccc1-c1ccc(CCc2ncc(Cc3ccccc3F)[nH]2)cc1	121%	108%	177 nM	9.5 nM	–	–	–	–
CCCCc1cnc(C(CCCC)Cc2ccc(-c3ccccc3C(=O)O)cc2)[nH]1 (stereo not drawn)	96%	66%	2660 nM	527 nM	–	–	–	–
CCCCc1cnc(CCCc2ccc(-c3ccccc3C(=O)O)cc2)[nH]1	101%	54%	5600 nM	382 nM	–	–	–	–
CC(C)(C)c1cnc(CCc2ccc(-c3ccccc3C(=O)O)cc2)[nH]1	108%	45%	4330 nM	2740 nM	–	–	–	–
O=C(O)c1ccccc1-c1ccc(CCc2ncc(CC3CCOCC3)[nH]2)cc1	106%	96%	338 nM	23 nM	–	–	–	–
CCCCc1cnc(C(C)Cc2ccc(-c3ccccc3C(=O)O)cc2)[nH]1 (stereo not drawn)	110%	79%	2760 nM	184 nM	–	–	–	–
O=C(O)c1ccccc1-c1ccc(CCc2ncc(C3CCCCC3)[nH]2)cc1	116%	102%	375 nM	14.7 nM	–	–	–	–
N#Cc1cccc(Cc2cnc(CCc3ccc(-c4ccccc4C(=O)O)cc3)[nH]2)c1	102%	95%	812 nM	20 nM	–	–	–	–
COc1ccccc1Cc1cnc(CCc2ccc(-c3ccccc3C(=O)O)cc2)[nH]1	101%	88%	1720 nM	163 nM	–	–	–	–
CCCCc1cnc(C(CCC)Cc2ccc(-c3ccccc3C(=O)O)cc2)[nH]1 (stereo not drawn)	102%	96%	1180 nM	165 nM	–	–	–	–
O=C(O)c1ccccc1-c1ccc(CCc2ncc(CC3CCCCC3)[nH]2)cc1	102%	104%	41 nM	7.3 nM	–	–	–	–
N#Cc1ccccc1Cc1cnc(CCc2ccc(-c3ccccc3C(=O)O)cc2)[nH]1	139%	51%	5480 nM	642 nM	–	–	–	–
N#Cc1ccc(Cc2cnc(CCc3ccc(-c4ccccc4C(=O)O)cc3)[nH]2)cc1	85%	25%	5890 nM	723 nM	–	–	–	–
CCC(C)(CC)Cc1cnc(CCc2ccc(-c3ccccc3C(=O)O)cc2)[nH]1	116%	97%	76 nM	30 nM	–	–	–	–
CCC(C)(C)Cc1c[nH]c(CCc2ccc(-c3ccccc3C(=O)O)cc2)n1	94%	101%	25 nM	9.6 nM	–	–	–	–
O=C(O)c1ccccc1-c1ccc(CCc2ncc(CC3CCC3)[nH]2)cc1	99%	105%	588 nM	7.1 nM	–	–	–	–
COc1ccc(Cc2cnc(CCc3ccc(-c4ccccc4C(=O)O)cc3)[nH]2)cc1	88%	44%	5360 nM	513 nM	–	–	–	–
CC(C)CCc1cnc(CCc2ccc(-c3ccccc3C(=O)O)cc2)[nH]1	111%	112%	119 nM	10 nM	–	–	–	–
O=C(O)c1ccccc1-c1ccc(CCc2ncc(-c3ccccc3)[nH]2)cc1	101%	30%	–	–	–	–	–	–

SMILES	Activity [1]	Activity [2]	EC50 [3]	EC50 [4]	bioavailability [5]	Vd [6]	half-life [7]	clearance [8]
O=C(O)c1ccccc1-c1ccc(CCc2ncc(Cc3cccc(Cl)c3)[nH]2)cc1	98%	91%	825 nM	31 nM	–	–	–	–
CC(C)(C)CCc1cnc(CCc2ccc(-c3ccccc3C(=O)O)cc2)[nH]1	99%	102%	39 nM	6.2 nM	–	–	–	–
O=C(O)c1ccccc1-c1ccc(CCc2ncc(Cc3cccc(F)c3F)[nH]2)cc1	110%	104%	87 nM	8 nM	–	–	–	–
CCCCc1cnc(CCc2ccc(-c3ccccc3C(=O)O)cc2)[nH]1	116%	78%	2710 nM	93 nM	16%	0.1 L/kg	1.56 h	1.3 mL/min/kg
COc1cccc(Cc2cnc(CCc3ccc(-c4ccccc4C(=O)O)cc3)[nH]2)c1	80%	73%	4120 nM	79 nM	–	–	–	–
O=C(O)c1ccccc1-c1ccc(CCc2ncc(CC3CCCC3)[nH]2)cc1	94%	102%	133 nM	7.9 nM	–	–	–	–
O=C(O)c1ccccc1-c1ccc(CCc2ncc(Cc3ccccc3)[nH]2)cc1	111%	109%	205 nM	11 nM	–	–	–	–
CCCCc1cnc(C(Cc2ccc(-c3ccccc3C(=O)O)cc2)C(C)C)[nH]1 (stereo not drawn)	87%	60%	4620 nM	2240 nM	–	–	–	–
O=C(O)c1ccccc1-c1ccc(CCc2ncc(Cc3ccccc3Cl)[nH]2)cc1	109%	100%	292 nM	22 nM	–	–	–	–
O=C(O)c1ccccc1-c1ccc(CCc2ncc(CC3CC3)[nH]2)cc1	144%	96%	1000 nM	72 nM	–	–	–	–
O=C(O)c1ccccc1-c1ccc(CCc2ncc(CCC3CCCCC3)[nH]2)cc1	101%	94%	642 nM	33 nM	–	–	–	–
O=C(O)c1ccccc1-c1ccc(CCc2ncc(Cc3ccc(F)cc3)[nH]2)cc1	104%	84%	1600 nM	50 nM	–	–	–	–
CCCCc1cnc(/C=C/c2ccc(-c3ccccc3C(=O)O)cc2)[nH]1	39%	8%	4380 nM	10000 nM	–	–	–	–
O=C(O)c1ccccc1-c1ccc(CCc2ncc(Cc3ccc(Cl)cc3)[nH]2)cc1	105%	89%	2290 nM	102 nM	–	–	–	–
O=C(O)c1ccccc1-c1ccc(CCc2ncc(CC3CCCCCC3)[nH]2)cc1	102%	106%	88 nM	5.7 nM	–	–	–	–
CCCCc1cnc(C(CC)Cc2ccc(-c3ccccc3C(=O)O)cc2)[nH]1 (stereo not drawn)	104%	76%	2720 nM	340 nM	–	–	–	–
CCCCc1cnc(Cc2ccc(-c3ccccc3C(=O)O)cc2)[nH]1	0%	0%	> 10000 nM	> 10000 nM	–	–	–	–
Cc1ccc(Cc2cnc(CCc3ccc(-c4ccccc4C(=O)O)cc3)[nH]2)cc1	120%	88%	2660 nM	162 nM	–	–	–	–
O=C(O)c1ccccc1-c1ccc(CCc2ncc(CCc3ccccc3)[nH]2)cc1	89%	86%	1320 nM	174 nM	–	–	–	–
Cc1cccc(Cc2cnc(CCc3ccc(-c4ccccc4C(=O)O)cc3)[nH]2)c1	89%	87%	4310 nM	75 nM	–	–	–	–
O=C(O)c1ccccc1-c1ccc(CCc2nc(-c3ccccc3)c[nH]2)cc1	–	–	4950 nM	872 nM	–	–	–	–
